# Results of several laboratories.
# Compare with care: the assays were run in different laboratories.
# Organism: Enterococcus faecium
SMILES,test,test system,setting,quantity,result
O=C(O)CCc1ccc(Oc2ccc(-c3noc(-c4ccc(O)cc4)n3)cc2)cc1,"microbial growth, broth dilution",,24 h,MIC,> 32 µg/mL
CC1CCN(CCCN2/C(=C/c3cc[n+](C)c4ccccc34)Sc3ccccc32)CC1.[I-],microbial killing,ATCC700221,,MBC,128 µg/mL
O=C(O)c1cccc(-n2c(/C=C/c3ccc(F)c(Cl)c3)nc3ccccc3c2=O)c1,"microbial growth, broth dilution",NCTC7171,,MIC,> 128 µg/mL
Cc1cc(/C=C2\Sc3ccccc3N2CCCN2CCC(C)CC2)c2ccccc2[n+]1C.[I-],microbial killing,ATCC700221,,MBC,> 64 µg/mL
CN(C)CCc1ccc(Oc2ccc(-c3noc(-c4ccc(O)cc4)n3)cc2)cc1,"microbial growth, broth dilution",,24 h,MIC,4 µg/mL
O=C(Nc1ccc2c(c1)OC(F)(F)O2)Nc1ccc(Cl)c(C(F)(F)F)c1,microbial growth,,,MIC,1 µM
O=c1c2cnccc2nc(/C=C/c2ccc(Cl)cc2)n1-c1cccc(O)c1,"microbial growth, broth dilution",NCTC7171,,MIC,> 128 µg/mL
O=C(O)COc1ccc(Oc2ccc(-c3noc(-c4ccc(O)cc4)n3)cc2)cc1,"microbial growth, broth dilution",,24 h,MIC,> 32 µg/mL
CNC(=O)c1cc(Oc2ccc(NC(=O)Nc3ccc(Cl)c(C(F)(F)F)c3)cc2)ccn1,microbial growth,,,MIC,> 100 µM
O=C(N[C@H](CO)[C@H](O)c1ccc([N+](=O)[O-])cc1)C(Cl)Cl,"microbial growth, broth dilution",VRE,,MIC,3.9 µg/mL
CC(=O)OCc1cccc(-n2c(/C=C/c3ccc(C#N)cc3)nc3ccccc3c2=O)c1,"microbial growth, broth dilution",NCTC7171,,MIC,> 128 µg/mL
